Tests used:
Rattus norvegicus [1] = assay: Oral diuretic activity was evaluated by measuring Na+ excretion in Rat at 9 mg/kg […] ( 0 - 5 hr); format: ADME, organism-based, Urine; parameters: dose 9 mg/kg
Method in brief: (§1)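 Female Charles-River rats (150–170 g) were kept overnight on a sugar diet with water ad libitum. Compound was dissolved in DMF, then diluted with water containing Tween 80 (3 drops/100 mL) to a final 4% DMF, and given po in 5.0 mL. Rats were housed three per metabolism cage. Urine from 0–5 h was analysed for Na+, K+ and Cl−, with concurrent placebo controls. Values are mequiv × 100 per cage, geometric mean of three cages per dose.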

Canis familiaris [2] = assay: Oral diuretic activity was evaluated by measuring Na+ excretion in dog at 1 mg/kg after ip administration ( 0 - 6 hr); format: ADME, organism-based, Canis lupus familiaris, Urine; parameters: dose 1 mg/kg, route intraperitoneal; conditions: in vivo
Method in brief: (§2)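 Spontaneous urine was pooled with bladder urine collected by catheterization at 6 h. Volume was measured and Na+, K+ and Cl− were determined by standard methods. Values are geometric means.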

Canis familiaris [3] = assay: Oral diuretic activity was evaluated by measuring Na+ excretion in dog at 2 mg/kg after […] ( 0 - 6 hr); format: ADME, organism-based, Canis lupus familiaris, Urine; parameters: dose 2 mg/kg; conditions: in vivo
Method in brief: (§3)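 Dogs; spontaneous urine was pooled with bladder urine drained by catheter at the end of 6 h. Urine volume was measured, and aliquots were assayed for Na+, K+ and Cl− by standard methods. Values are geometric means, expressed as mequiv over 0–6 h.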

Canis familiaris [4] = assay: Oral diuretic activity was evaluated by measuring K+ excretion in dog at 5 mg/kg after ip administration ( 0 - 6 hr); format: ADME, organism-based, Canis lupus familiaris, Urine; parameters: dose 5 mg/kg, route intraperitoneal; conditions: in vivo; method in brief: as §2
Rattus norvegicus [5] = assay: Oral diuretic activity was evaluated by measuring Na+ excretion in Rat at 27 mg/kg […] ( 0 - 5 hr); format: ADME, organism-based, Urine; parameters: dose 27 mg/kg; method in brief: as §1
Rattus norvegicus [6] = assay: Oral diuretic activity was evaluated by measuring Na+ excretion in Rat at 3 mg/kg […] ( 0 - 5 hr); format: ADME, organism-based, Urine; parameters: dose 3 mg/kg; method in brief: as §1
Canis familiaris [7] = assay: Oral diuretic activity was evaluated by measuring Na+ excretion in dog at 5 mg/kg after […] ( 0 - 6 hr); format: ADME, organism-based, Canis lupus familiaris, Urine; parameters: dose 5 mg/kg; conditions: in vivo; method in brief: as §3
Canis familiaris [8] = assay: Compound administered intravenously at a dose of 5 mg/kg was evaluated for salidiuretic activity measured as sodium ion excretion in Dog; format: ADME, organism-based, Canis lupus familiaris, Urine; parameters: dose 5 mg/kg, route intravenous; conditions: in vivo, iv
Method in brief: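 Conditioned female mongrel dogs, postabsorptive, water-loaded (500 mL po) 1 h before sodium pentobarbital anesthesia (30 mg/kg iv). Bladder catheter; creatinine 4 g sc; phosphate–mannitol buffer pH 7.4 infused (3.0 mL/min) throughout. […] Urine Na+ measured; response scored 0–6.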

Canis familiaris [9] = assay: Oral diuretic activity was evaluated by measuring K+ excretion in dog at 2 mg/kg after ip administration ( 0 - 6 hr); format: ADME, organism-based, Canis lupus familiaris, Urine; parameters: route intraperitoneal, dose 2 mg/kg; conditions: in vivo; method in brief: as §2
Rattus norvegicus [10] = assay: Oral diuretic activity was evaluated by measuring K+ excretion in Rat at 3 mg/kg […] ( 0 - 5 hr); format: ADME, organism-based, Urine; parameters: dose 3 mg/kg
Method in brief: (§4)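 Female Charles-River rats (150–170 g) were kept overnight on a sugar diet with water ad libitum. Test substance was dissolved in DMF and diluted with water containing Tween 80 to a final 4% DMF vehicle, then given po in 5.0 mL. Rats were housed three per metabolism cage, and 0–5 h urine was assayed for Na⁺, K⁺ and Cl⁻ alongside concurrent placebo groups. Values are mequiv × 100 per cage, geometric means of three cages per dose.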

Rattus norvegicus [11] = assay: Oral diuretic activity was evaluated by measuring K+ excretion in Rat at 81 mg/kg […] ( 0 - 5 hr); format: ADME, organism-based, Urine; parameters: dose 81 mg/kg; method in brief: as §4
Rattus norvegicus [12] = assay: Oral diuretic activity was evaluated by measuring K+ excretion in Rat at 9 mg/kg after […] ( 0 - 5 hr); format: ADME, organism-based, Urine; parameters: dose 9 mg/kg; conditions: in vivo; method in brief: as §4
Canis familiaris [13] = assay: Oral diuretic activity was evaluated by measuring K+ excretion in dog at 1 mg/kg after […] ( 0 - 6 hr); format: ADME, organism-based, Canis lupus familiaris, Urine; parameters: dose 1 mg/kg; conditions: in vivo; method in brief: as §2
Rattus norvegicus [14] = assay: Evaluated for salidiuretic activity measured as sodium ion excretion in Rat, administered orally at a dose of 50 mg/kg; format: functional, Urine; parameters: unit not given beside the values; conditions: route oral
Method in brief: (§5)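 Female Charles-River rats (150–170 g), overnight on sugar diet with water ad libitum. Compound dissolved in DMF, diluted with water containing Tween 80 (final 4% DMF), given po in 5.0 mL; concurrent vehicle placebo. Three rats per metabolism cage; 0–5 h urine analysed for Na+, K+, Cl-. Values: mequiv × 100 per cage, geometric means of three cages per dose; scored 0–6 by Na+.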

[15] = Compound administered orally at a dose of 5 mg/kg was evaluated for salidiuretic activity measured as sodium ion excretion in Rat; format: organism-based; parameters: dose 5 mg/kg; conditions: Urine; method in brief: as §5
Canis familiaris [16] = assay: Oral diuretic activity was evaluated by measuring Cl- excretion in dog at 5 mg/kg after […] ( 0 - 6 hr); format: ADME, organism-based, Canis lupus familiaris, Urine; parameters: dose 5 mg/kg, route intraperitoneal; conditions: in vivo
[17] = Evaluated for salidiuretic activity measured as sodium ion excretion in Rat, administered orally at a dose of 16.5 mg/kg; format: organism-based; parameters: dose 16.5 mg/kg; conditions: Urine; method in brief: as §5
Rattus norvegicus [18] = assay: Oral diuretic activity was evaluated by measuring Cl- excretion in Rat at 27 mg/kg after […] ( 0 - 5 hr); format: ADME, organism-based, Urine; parameters: dose 27 mg/kg, route intraperitoneal; conditions: in vivo
Canis familiaris [19] = assay: Oral diuretic activity was evaluated by measuring Cl- excretion in dog at 2 mg/kg after […] ( 0 - 6 hr); format: ADME, organism-based, Canis lupus familiaris, Urine; parameters: dose 2 mg/kg, route intraperitoneal; conditions: in vivo
Rattus norvegicus [20] = assay: Oral diuretic activity was evaluated by measuring Cl- excretion in Rat at 3 mg/kg after […] ( 0 - 5 hr); format: ADME, organism-based, Urine; parameters: dose 3 mg/kg, route intraperitoneal; conditions: in vivo
Rattus norvegicus [21] = assay: Oral diuretic activity was evaluated by measuring Cl- excretion in Rat at 9 mg/kg […] ( 0 - 5 hr); format: ADME, organism-based, Urine; parameters: dose 9 mg/kg; conditions: in vivo; method in brief: as §4
Canis familiaris [22] = assay: Oral diuretic activity was evaluated by measuring Cl- excretion in dog at 1 mg/kg after […] ( 0 - 6 hr); format: ADME, organism-based, Canis lupus familiaris, Urine; parameters: dose 1 mg/kg, route intraperitoneal; conditions: in vivo
Rattus norvegicus [23] = species on record: Rattus norvegicus; assay: Time taken for the decrease in arterial pressure was measured; format: functional, Artery
Rattus norvegicus [24] = assay: Maximum fall in mean arterial blood pressure was measured in SH rats when compound was administered at 20 mg/kg perorally; format: functional; conditions: route oral
Rattus norvegicus [25] = assay: Maximum fall in mean arterial blood pressure was measured in SH rats when compound was administered at 40 mg/kg perorally; format: functional; conditions: route oral
Rattus norvegicus [26] = assay: Oral diuretic activity was evaluated by measuring K+ excretion in Rat at 27 mg/kg after po administration ( 0 - 5 hr); conditions: in vivo
Rattus norvegicus [27] = assay: Oral diuretic activity was evaluated by measuring Cl- excretion in Rat at 81 mg/kg after po administration ( 0 - 5 hr); conditions: in vivo
Rattus norvegicus [28] = assay: Compound administered orally at a dose of 1 mg/kg was evaluated for salidiuretic activity measured as sodium ion excretion in Rat; conditions: in vivo, po

- Diuretic activity (Rattus norvegicus [1]): 2.68
- Diuretic activity (Canis familiaris [2]): 28.38
- Diuretic activity (Canis familiaris [3]): 40.38
- Diuretic activity (Canis familiaris [4]): 10.38
- Diuretic activity (Rattus norvegicus [5]): 3.16
- Diuretic activity (Rattus norvegicus [6]): 1.75
- Diuretic activity (Canis familiaris [7]): 43.13
- Diuretic activity (Canis familiaris [8]): > 900
- Diuretic activity (Canis familiaris [9]): 9.13
- Diuretic activity (Rattus norvegicus [10]): 0.52
- Diuretic activity (Rattus norvegicus [11]): 0.9
- Diuretic activity (Rattus norvegicus [12]): 0.71
- Diuretic activity (Canis familiaris [13]): 6.5
- Diuretic activity (Canis familiaris [16]): 54.25
- Diuretic activity (Rattus norvegicus [18]): 4.31
- Diuretic activity (Canis familiaris [19]): 51.63
- Diuretic activity (Rattus norvegicus [20]): 2.4
- Diuretic activity (Rattus norvegicus [21]): 3.7
- Diuretic activity (Canis familiaris [22]): 38.25
- Diuretic activity (Rattus norvegicus [26]): 0.94
- Diuretic activity (Rattus norvegicus [27]): 4.87
- Diuretic activity (Rattus norvegicus [28]): 2.1
Structure (SMILES): CC(C)(C)c1cc(Cl)c(O)c(CN)c1.Cl
- Diuretic activity (Rattus norvegicus [14]): 3.9
- Diuretic activity [15]: 3.6
- Diuretic activity [17]: 4.2
- Duration (Rattus norvegicus [23]): 24 h
- MAP (Rattus norvegicus [24]): 9 mmHg
- MAP (Rattus norvegicus [25]): 35 mmHg

Source: ChEMBL document CHEMBL1121573, “2-(Aminomethyl)phenols, a new class of saluretic agents. 1. Effects of nuclear substitution” (J Med Chem, 1980)
